Positions of bridges follow the written chain, without caps; N, C: chain ends. Residues, ends and D or L forms follow the SMILES beside them.
What was measured:
[1] = molecular target: T1, Lethal factor (Bacillus anthracis) (UniProt P15917); assay: (§1) Inhibition of Bacillus anthracis lethal factor protease preincubated for 30 mins prior to addition of substrate containing fluorescent proteins CyPet and YPet measured every 2 mins for 3 hrs by FRET assay
T1 sequence (whole entry): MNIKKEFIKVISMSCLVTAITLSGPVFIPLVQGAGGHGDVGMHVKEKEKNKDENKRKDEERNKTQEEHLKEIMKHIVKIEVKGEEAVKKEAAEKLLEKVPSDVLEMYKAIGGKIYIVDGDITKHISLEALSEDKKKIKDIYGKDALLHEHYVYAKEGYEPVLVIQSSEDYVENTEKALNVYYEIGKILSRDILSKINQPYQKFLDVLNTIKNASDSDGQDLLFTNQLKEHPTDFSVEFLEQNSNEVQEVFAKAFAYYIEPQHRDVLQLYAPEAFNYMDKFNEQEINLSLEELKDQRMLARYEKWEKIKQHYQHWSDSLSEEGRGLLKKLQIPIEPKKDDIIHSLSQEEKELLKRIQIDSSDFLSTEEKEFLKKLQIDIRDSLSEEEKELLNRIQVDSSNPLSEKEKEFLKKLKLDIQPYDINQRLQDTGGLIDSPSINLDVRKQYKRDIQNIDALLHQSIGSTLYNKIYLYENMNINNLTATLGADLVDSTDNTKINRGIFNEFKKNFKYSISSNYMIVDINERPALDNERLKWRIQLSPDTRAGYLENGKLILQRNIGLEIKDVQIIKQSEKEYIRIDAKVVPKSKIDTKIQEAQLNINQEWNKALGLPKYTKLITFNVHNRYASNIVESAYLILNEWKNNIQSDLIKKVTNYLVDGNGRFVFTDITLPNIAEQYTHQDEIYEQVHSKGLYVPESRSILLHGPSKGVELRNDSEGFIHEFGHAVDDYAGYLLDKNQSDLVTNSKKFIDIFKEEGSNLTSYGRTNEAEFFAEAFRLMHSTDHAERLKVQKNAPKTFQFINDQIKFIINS
Summary of the method: (§2)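 Preincubated with peptide from 1 nM to 10 μM for 30 min at room temperature. CyPet–YPet substrate (LF consensus sequence with (GGS)6 linkers) then added to a final 10 nM. FRET read every 2 min for 3 h with excitation at 405 nm and emission ratio It/I0 at 535 nm. Initial velocities fitted to log(inhibitor)–response with variable Hill slope. Run in triplicate.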

[2] = molecular target: T2, Lethal factor (Bacillus anthracis, UniProt P15917); assay: as §1; summary of the method: as §2
T2 sequence (P15917 whole entry): T1 sequence (whole entry)

[3] = molecular target: Disintegrin and metalloproteinase domain-containing protein 17 (Homo sapiens) (UniProt P78536); assay: Inhibition of recombinant human glycosylated his-tagged TACE catalytic domain (233 to 477 residues) assessed as inhibition of proteolytic activity preincubated for 30 mins prior to addition of Mca-Pro-Leu-Ala-Gln-Ala-Val-Dpa-Arg-Ser-Ser-Ser-Arg-NH2 as substrate measured every 2 mins for 3 hrs by fluorescence analysis
Summary of the method: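 TACE catalytic domain (233-477) at 2 nM in 2.5 μM ZnCl2, 25 mM Tris-HCl, pH 8.0. Preincubated with peptide from 1 nM to 10 μM for 30 min at room temperature. Fluorogenic Mca/Dpa substrate then added to a final 3 μM. Fluorescence read every 2 min for 3 h (excitation 320 nm, emission 405 nm). Initial velocities fitted to log(inhibitor)–response with variable Hill slope.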

[4] = system: HeLa; assay: Cytotoxicity against human HeLa cells up to 100 uM after 48 hrs by MTT assay; format: cell-based
Summary of the method: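 HeLa cells grown in DMEM with 10% FBS, penicillin and streptomycin at 37° C, 5% CO2. About 3 × 10^3 cells per well were seeded for 24 h, washed with PBS, then exposed to peptides in DMEM/10% FBS for 48 h at 37° C. MTT was added for 2 h and formazan dissolved in DMSO. Absorbance read at 595 nm with 670 nm background subtracted.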

[5] = molecular target: T2, Lethal factor

Sequence of Disintegrin and metalloproteinase domain-containing protein 17 (Homo sapiens) (P78536 whole entry, the tested form may be a part): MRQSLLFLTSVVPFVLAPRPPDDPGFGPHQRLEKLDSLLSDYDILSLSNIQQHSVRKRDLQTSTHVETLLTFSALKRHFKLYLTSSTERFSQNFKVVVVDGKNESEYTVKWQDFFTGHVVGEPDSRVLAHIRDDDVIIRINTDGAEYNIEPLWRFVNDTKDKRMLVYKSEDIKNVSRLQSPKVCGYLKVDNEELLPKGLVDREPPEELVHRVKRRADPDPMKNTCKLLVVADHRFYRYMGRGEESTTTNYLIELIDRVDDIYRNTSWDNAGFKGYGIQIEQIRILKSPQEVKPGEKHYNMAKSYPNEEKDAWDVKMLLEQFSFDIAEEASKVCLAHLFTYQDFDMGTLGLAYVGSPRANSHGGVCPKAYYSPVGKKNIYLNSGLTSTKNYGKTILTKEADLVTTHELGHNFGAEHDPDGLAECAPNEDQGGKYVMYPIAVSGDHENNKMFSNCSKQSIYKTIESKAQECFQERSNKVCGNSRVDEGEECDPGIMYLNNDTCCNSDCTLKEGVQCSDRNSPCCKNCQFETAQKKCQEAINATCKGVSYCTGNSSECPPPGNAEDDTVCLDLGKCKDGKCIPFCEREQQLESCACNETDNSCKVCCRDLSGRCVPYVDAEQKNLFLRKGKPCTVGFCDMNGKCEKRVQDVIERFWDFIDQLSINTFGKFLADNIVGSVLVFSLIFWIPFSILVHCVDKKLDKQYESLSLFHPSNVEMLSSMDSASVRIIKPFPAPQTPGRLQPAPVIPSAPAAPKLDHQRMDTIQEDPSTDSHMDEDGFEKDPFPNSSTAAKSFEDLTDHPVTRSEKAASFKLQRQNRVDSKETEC

**Q.** For CC[C@H](C)[C@@H]1NC(=O)[C@@H]2CSSC[C@H](NC(=O)[C@H](CCCNC(=N)N)NC(=O)[C@@H]3CSSC[C@H](NC1=O)C(=O)N[C@@H]([C@@H](C)O)C(=O)N[C@@H](CCCNC(=N)N)C(=O)NCC(=O)N[C@@H](Cc1ccccc1)C(=O)N3)C(=O)N[C@@H](CC(C)C)C(=O)N[C@H]1CSSC[C@H](NC(=O)[C@H](C(C)C)NC(=O)CNC(=O)[C@H](CCCNC(=N)N)NC(=O)[C@H](CCCNC(=N)N)NC1=O)C(=O)N[C@@H](CCCNC(=N)N)C(=O)N2 (cyclo(GFCRCLCRRGVCRCICTR); disulfide 3-16, 5-14, 7-12), which inhibition [1] is on record?
**A.** Dose-dependent effect

**Q.** And the IC50 [2]?
**A.** 0.39 µM

**Q.** And the inhibition [3]?
**A.** Dose-dependent effect

**Q.** What about the Activity [4] of the same molecule?
**A.** Non-Toxic

**Q.** What about the IC50 [5] of the same molecule?
**A.** 1.06 µM

Source: ChEMBL document CHEMBL4007405 (J Med Chem, 2017)
